# According to the RNAGym collection of RNA variant scans (doi:10.1126/science.aae0568):
# Variants at the floor of the assay were thinned out.
# B1: tRNA (parent)
# chain: GUUCCGUUGGCGUAAUGGUAACGCGUCUCCCUCCUAAGGAGAAGACUGCGGGUUCGAGUCCCGUACGGAACG
# Variants of: B1
# Assay: yeast fitness relative to wild type (ratio to wild type); higher = fitter; tRNA-Arg(CCU), competitive growth, 37 C, YPD
# Method in brief: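 A pool of Saccharomyces cerevisiae strains, each with a tRNA-Arg(CCU) gene variant at the native genomic locus, was competed in YPD at 37°C for 24 hours across six parallel replicates. The variants had been chemically synthesised at a 3% per-site mutation rate over 69 sites, and gene amplicons before and after competition were read by 100-nucleotide paired-end sequencing. Darwinian fitness relative to wild type rested on changes in genotype frequencies. Genotypes required ≥ 100 starting reads, and estimates < 0.5 were set to 0.5.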
row,Variant,yeast fitness
1,GUUCCGUUGGCGUAAUGGUACCGCGGCUCCCUCCAAAGGUGAAGACUGCGGGUUCGAGUCCCGUACGGAACG,≤ 0.5
2,GUUCCGUUGGCGUAAUGGUACCGCGUCUCCCACUUAAGGAGAAGACUGCGGGUUCGAGUCCCGUACGGAACG,≤ 0.5
3,GUUCCGUUGGCGUAAUGGUAGCGCGUCUCCCUCCUAAGGGGAAGACUGCGGGUUCGAGUCCCGUACGGAACG,0.986
4,GUUCCGUUGGCGUAAUGGUAGCGCGUCUCCCUCCUAAGGCGAAGACUGCGGGUUCGAGUCCCGUACGGAACG,0.88
5,GUUCCGUUGGCGUAAUGGUAGCGCGUCUCCCUCCUAAGGUGAAGACUGCGGGUUCGAGUCCCGUACGGAACG,0.914
6,GUUCCGUUGGCGUAAUGGUAGCGCGUCUCCCUCCUAAGGCGUAGAUUGUGAGUUCGAGUCCCGUCCGGAACG,0.732
7,GUUCCGUUGGCGUAAUGGUACCGCGUCUCCCUCCUAAGGAGAAGACAGCGGGUUCGAGUUCCGUACCGUACG,0.574
8,GUUCCGUUGGCGUAAUGGUAGCGCGUCUCCCUCCUAAGGUGAAGACUGCGGCUUAGAGUCCCGUAGGGAACG,0.539
9,GUUCCGUUGGCGUAAUGGUAGCGCGUCUCCCUCCUAAGGGGAAGACUGCGGGUUCGAGUCUCGUACGGAACG,0.654
10,GUUCCGUUGGCGUAAUGGUACCGCGUCUCCCUCCUAAGGAGAAGACUGCGGGUUCAGGUCCCGUAUGGAACG,≤ 0.5
11,GUUCCGUUGGCGUAAUGGUACCGCGUCACCCUCCUAAAGAGAAGACUGCGGGUUCGAGCCCCGUACAGAACG,≤ 0.5
12,GUUCCGUUGGCGUAAUGGUACCGCGUCUCCCUCCUAAGGAGAAGACUGCGGGUUCGAGUCCCGCACGGAACG,0.835
13,GUUCCGUUGGCGUAAUGGUAGCGCGUCUCCCUCCUGAGGAGAAGACUGCGAGUUCGAGUCCCGUACGGCACG,≤ 0.5
14,GUUCCGUUGGCGUAAUGGUAGCGCGUCUCCCUCCUAAGGAGCAGACUGCGGGUUCGAGUCCCGUACGGAUCG,0.761
15,GUUCCGUUGGCGUAAUGGUACCGCGCCUCCCUCGUAAGGAGAAAAAUGCGGGUUGGAACCCCGUACGGUACG,0.625
16,GUUCCGUUGGCGUAAUGGUACCGCGUCUCCCUCCUAAGGAGAAGACUGCGGGUUCGACUUCCGUAGGGAACG,≤ 0.5
17,GUUCCGUUGGCGUAAUGGUACCGCGUCUCCCACCUAAGGAGAAGAAUGCGGGUUCGAGUCCCGACCGGAACG,≤ 0.5
18,GUUCCGUUGGCGUAAUGGUAGCGCGUCUCCCUCCUAGGCAGAAGACUGCGGGUUCGAGUCCUGUACGGAACG,≤ 0.5
19,GUUCCGUUGGCGUAAUGGUAGCGCGUCUCCCUCCUUAGGAGAAGACUGAGGGUUCGAGUCCCGUACGGAACG,≤ 0.5
20,GUUCCGUUGGCGUAAUGGUACCGCGUCUCCCCCCUAAGGAGAAGACUGCGGGUUCGAGUCCCGAACGGAACG,0.664
21,GUUCCGUUGGCGUAAUGGUACCGCGUCUCCCUCCUAAGGAGAAGACAGCGGGUUCGAGUCCCGUACGGAACG,0.85
22,GUUCCGUUGGCGUAAUGGUAGCGCGUCUCCCUCCUGAGGAGAAGACUGCGGGAUCGUGUCCCGUUCGGAACG,≤ 0.5
23,GUUCCGUUGGCGUAAUGGUACCGCGUCACCCUCCUAAGGUGAAGACUGCGGGUUCGAGUCCGGUAGGGAACG,≤ 0.5
24,GUUCCGUUGGCGUAAUGGUAGCGCGUCUCCCUCCUAAGGAGCAGACUGCGGGUUCGAGUCCCGUACAGAACG,0.662
25,GUUCCGUUGGCGUAAUGGUACCGCGUCUCCCCCCUAAGGAGAAGAUUGCGGGUUCGAGUCCCGUACGGAACG,0.849

row,Variant,yeast fitness
1,GUUCCGUUGGCGUAAUGGUACCGCGUCUCCCCCCUAAGGGGAAGACUGCGGGUUCGAGUCCCGUACGGAACG,0.557
2,GUUCCGUUGGCGUAAUGGUAGCGCGUCUCCCUCCUAAGGGGAAGACUGCGGGUUCGAGUCCCGUACGGAUCG,0.609
3,GUUCCGUUGGCGUAAUGGUAGCGCGUCUCCCUCCUUAGGAGAAGUCUGUGGGUUCGAGUCCCGAACGGAUCG,≤ 0.5
4,GUUCCGUUGGCGUAAUGGUAGCGCGUCUCCCUCCUAAGGAGCAGACUGCGGGUUCGAGUCCCGUAAGGAACG,≤ 0.5
5,GUUCCGUUGGCGUAAUGGUAGCGCGUCUCCCUCCUGAGGAGUAGACUGCGGGUUCGGGUCCCGUACGGAACG,≤ 0.5
6,GUUCCGUUGGCGUAAUGGUAGCGCGUCUCCCUCCUAAGGAGCAGACUGCGGGUUCGAGUCCCGUACGGAACG,0.96
7,GUUCCGUUGGCGUAAUGGUACCGCGUCGCCCUCCUAAGGAGAAGACUGCGGGUUCGAGUCCCGUAUGGAACG,≤ 0.5
8,GUUCCGUUGGCGUAAUGGUACCGCGUCUCCCGCCUAAGGAGAAGACUGCGGGUUCGAGUCCCGUACGGAACG,0.617
9,GUUCCGUUGGCGUAAUGGUACCGCGUCUCCCUCCUAAGGAGAAGACUGCGGGUUCGAGUCCCGUACGCAACG,0.67
10,GUUCCGUUGGCGUAAUGGUACCGCGACUCCCUCCUAAGGAGAAGAUUGCGGGUUUGAGUCCCGUACGGAACG,0.608
11,GUUCCGUUGGCGUAAUGGUACCGCGUCUCCCUCCUAAGGAGAAGACUGCGGGUCCGAGUCCCGUACGGAACG,0.845
12,GUUCCGUUGGCGUAAUGGUACCGCGUCUCCCUCCUAAGGAGAAGACUGCGGGUACGAGUCCCGUACGGAACG,0.552
13,GUUCCGUUGGCGUAAUGGUACCGCGUCUCCCUCCAAAGGAGAAGACUGCCGGUUCGAGUCCCGUACGGCACG,≤ 0.5
14,GUUCCGUUGGCGUAAUGGUAGCGCGUCUCCCUCCUAAGGCGCAGACUGCGGGUUCGAGUCCCGUAAGGAACG,≤ 0.5
15,GUUCCGUUGGCGUAAUGGUACCGCGUCUCCCCCCUAAGGAGAAGAUUGCGGGUUCGAGUCCCGUAUGGAACG,0.585
16,GUUCCGUUGGCGUAAUGGUACCGCGGCUCCCUCUUAAGGGGAAGACUGCGAGUUCGAGUCCCGUACGGAACG,0.529
17,GUUCCGUUGGCGUAAUGGUACCGCGUCUCCCUCCUAAGGAGAAGACUGCGGGUUCGAGUCCCGGACGGGACG,0.504
18,GUUCCGUUGGCGUAAUGGUAGCGCGUCUCCCUCCUAAGGAGAAGACUGCGGGUUCGAGUCCCGUACGGAACG,1
19,GUUCCGUUGGCGUAAUGGUACCGCGUCUCCCUCCUAAGGAGAAGACUGCGGAUUCGAGUCCCGUACGGAACG,0.636
20,GUUCCGUUGGCGUAAUGGUACCGCGUCUCCCUCCUAAGGAGAAGACUGCGGCUUCGAGUCCCGUACGGAACG,0.511
21,GUUCCGUUGGCGUAAUGGUACCGCGUCACCCUCCUAAGGAGAAGACUGCGGGUUCGAGUCCCGUACGGAACG,0.738
22,GUUCCGUUGGCGUAAUGGUAGCGCGUCUCCCUCCUUAGGAGAAGACUGCGGGUUCGAGUCUCGUACGGAACG,≤ 0.5
23,GUUCCGUUGGCGUAAUGGUAGCGCGUCUCCCUCCUACAGAGAAGACUGCGGGUUCGAGUCCCGUUCGCAACG,≤ 0.5
24,GUUCCGUUGGCGUAAUGGUACCGCGUCACCCUCCUAAGGAGAAGACUGCGGGUUGGUGUCCCGUACAGAACG,≤ 0.5
25,GUUCCGUUGGCGUAAUGGUACCGCGUCUCCCUCCUAAGGAGAAGACUGCCGGUUCGAGUCCCGUACGGAACG,0.584

row,Variant,yeast fitness
1,GUUCCGUUGGCGUAAUGGUACCGCGUCUCCCUCCUAAGGAGAAGACUGCAGGUUCGAGUCCCGUACGGAACG,0.672
2,GUUCCGUUGGCGUAAUGGUACCGCGUCUCCCUCCUAAGGAGAAGACUGCGGGUGGGAGUCCCGUACGGAACG,0.585
3,GUUCCGUUGGCGUAAUGGUACCGCGUCUCCCUCCAAAGGAGAAGACUGCGGGUUCGAGUCCCGUACGGAACG,0.601
4,GUUCCGUUGGCGUAAUGGUACCGCGUCUCCCUCCCAAGGAGAAGACUGCGGGUUCGAGUCCCGUGCGGAACG,0.583
5,GUUCCGUUGGCGUAAUGGUACCGCGUCUCCCUCCUAAGGAGAAGACUGCGGGUUCGAGUCCCGUACUGAACG,0.656
6,GUUCCGUUGGCGUAAUGGUACCGCGUCUCCCUCCUAAGGAGAAGACUGCGCGUUCGAGUCCCGUACGGAACG,0.528
7,GUUCCGUUGGCGUAAUGGUACCGCGUCUCCCUCCUAAGGAGAAGACUGCGAGUUCGAGUCCCGUACGGAACG,0.658
8,GUUCCGUUGGCGUAAUGGUAGCGCGUCUCCCUCCUGACGAGAAGACUGCGGGUUCGAGUCCGGUACGGAACG,≤ 0.5
9,GUUCCGUUGGCGUAAUGGUACCGCGGCUCCCUCCUAAGGAGACGACUGCGGGUUCGAGUCCCGUACGGAACG,≤ 0.5
10,GUUCCGUUGGCGUAAUGGUACCGCGUCUCCCCCCUAAGGAGAAGAGUGGGGGUUCGAGUCCCGUACGGAACG,0.529
11,GUUCCGUUGGCGUAAUGGUACCGCGCCUCCCUCCUAAGGGGAAGACCGCGGGUUCGAGUCCCGUACGGAACG,≤ 0.5
12,GUUCCGUUGGCGUAAUGGUAGCGCGUCUCCCUCCUACGGAGAAGACUGCGGGUUCGAGUCCCGUUCGCAACG,≤ 0.5
13,GUUCCGUUGGCGUAAUGGUACCGCGUCUCCCACCUAAGGAGAAGAAUGCGGGUUCGAGUCCCGUACGGAACG,0.744
14,GUUCCGUUGGCGUAAUGGUACCGCGCCUCCCUCCUAAGGAGAAGACUGCGGGUUCGAGUCCCGUACGGAACG,0.785
15,GUUCCGUUGGCGUAAUGGUAGCGCGUCUCCCUCCUAAGGAGCAGACUGCGGGUUCGAGUCUCGUACGGAACG,0.659
16,GUUCCGUUGGCGUAAUGGUACCGCGUCUCCCUCCUAAGGAGAAGACUGCGGGGUCGAGUCCUGUACGCAACG,≤ 0.5
17,GUUCCGUUGGCGUAAUGGUACCGCGUCUCCCACAUAAAGAGAAGUCUGCGGGUUCGAGUCCCGUACGGAACG,≤ 0.5
18,GUUCCGUUGGCGUAAUGGUACCGCGUCACCCCCCUAAGGAGAAGACUGCGGGUUCGAGUCCCGUACGAAACG,≤ 0.5
19,GUUCCGUUGGCGUAAUGGUACCGCGUCUCCCUCCUAAGGAGAAGACUGCGGGUUCGAGACCCGUACGGAACG,0.791
20,GUUCCGUUGGCGUAAUGGUACCGCGUCUCCCUCCUAAGGAGAAGACUGCGGGUUCGAGUCCCAUACGGAACG,0.88
21,GUUCCGUUGGCGUAAUGGUAGCGCGUCUCCCUCCUAAGGCGUAGAUUGUGAGUUCGAGUCCCGUACGGCACG,0.596
22,GUUCCGUUGGCGUAAUGGUACCGCGUCACCGUCCUAAGGAGAAGACUGCGGGUUCGAGUCCCGUACGGAACG,≤ 0.5
23,GUUCCGUUGGCGUAAUGGUAGCGCGUCUCCCUCCUAAGGAGCAGACUGCGGAUUCGAGUCCCGUACGGAACG,0.637
24,GUUCCGUUGGCGUAAUGGUACCGCGUCUCCCUCCUAAGGAGAAGACUGCGGCUUCGAGUCCCGUACCGAACG,≤ 0.5
25,GUUCCGUUGGCGUAAUGGUAGCGCGUCUCCCUCCUGAGGAGAAGACUGCGGGUUCGAGUCCCGUACGGAACG,0.954
